A selection: hits, their analogues and other compounds. The true share with any hit is near 4.8%.
T cruzi repl: blocks replication of Trypanosoma cruzi | AID 1885 | inhibition, % (concentration not given with the values) | 1.4% of 300,000 active | T. cruzi beta-gal in NIH3T3, luminescence, 90 h;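 active means mean inhibition across valid replicates above about 55%, limit read from the data; inconclusive means mean below that limit but half or more replicates reach it; inactive means mean below it, under half of replicates reach it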;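 further: signal also drops with host cell toxicity which is not excluded here; 0% = plate median of DMSO wells and 100% = zero luminescence signal; higher percent means less beta-gal luminescence so fewer parasites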
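System: NIH/3T3 fibroblasts plus reporter T. cruzi. Medium: DMEM plus 2% FBS. Probe or stimulus: 5000 reporter trypomastigotes per well. Compound: single 50 nL compound addition per well in DMSO. Incubation: co-culture of at least 90 h after 3 h attachment. Detection: GalScreen β-gal luminescence, detergent lysis, 60 min. Evaluation: parasite load inhibition, %.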
Beta apoptosis: blocks beta cell apoptosis; INS-1E cytokine-induced death, ATP luminescence, 48 h; percent of positive-control rescue, neutral wells zero; protection from apoptosis, % (concentration not given with the values); 0.8% of 300,000 active; AID 435005;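 active means Every replicate reaches about 75%, or at least half do and their mean reaches it too, limit read from the data; inconclusive means At least half of replicates reach the limit but their mean does not; inactive means Under half of replicates reach the limit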;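 further: 0% = cytokine-treated negative control wells and 100% = positive control rescue; higher means more ATP so stronger rescue from cytokine killing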
WT yeast gro inh: growth inhibition of WT yeast, mitochondrial fusion screen. mitochondrial fusion phenotypic screen, WT strain. inhibition, % at 10 µM. 2.1% of 190,000 active. AID 1362; in the data active means inhibition above about 58%; tested in S. cerevisiae
Efflux pump mplx: antifungal efflux pump inhibition, Nile Red retention; S. cerevisiae Candida pump triplex; inhibition, % at 10 µM; 0.44% of 330,000 active;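 active means plate passing quality check with inhibition over a set limit, or well fluorescence over plate mean plus 4 SD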;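 further: Nile Red retained in pooled yeast measured as flow cytometry median fluorescence; 0% = buffer negative control and 100% = Enniatin B positive control; higher means more Nile Red kept so more efflux inhibition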
SUMO Mot1 rescue: inhibitors of SUMOylation pathway: yeast Mot1-301 growth rescue; S. cerevisiae Mot1-301 growth rescue, ATP luminescence, 38.5C; percent above DMSO median, 100 means doubled; growth rescue, % at 18.8 µM; 1% of 320,000 active; AID 2716;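 active means every valid replicate shows activation above 250% relative to neutral control wells; inactive means the rest, any valid replicate at or below 250%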;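 further: OY570 slx delta 5 strain wells were the positive control but not used for scaling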
CSC inhib: blocks cancer stem cells. cancer stem cell-like cells viability, luminescence. inhibition, % at 7.5 µM. 1.1% of 300,000 active; in the data active means inhibition above about 75%; inconclusive means no clear call, values can overlap the other calls; tested in HMLE shEcad cells
* = called active by the depositor; i = inactive; ? = inconclusive; . = not tested or not shown.

SMILES	T cruzi repl	Beta apoptosis	WT yeast gro inh	Efflux pump mplx	SUMO Mot1 rescue	CSC inhib
O=C(Nc1cccc(-c2csc(Nc3ccccc3)n2)c1)c1ccccc1	22	37	.	0	8	100*
CC(C)(C)SCCNC(=O)c1ccc(Cl)c([N+](=O)[O-])c1	-8	-4	81*	0	6	-11
CC(C)(C)NC(=S)N/N=C\c1ccc(-c2ccc([N+](=O)[O-])cc2)o1	11	12	.	0	-6	0
CSCC[C@H](NC(=O)[C@@H]1Cc2c([nH]c3ccccc23)C2c3ccccc3C(=O)N21)C(=O)NCC1CCCO1 (stereo partly specified)	0	-9	.	0	793*	-5
CCn1c2ccccc2c2cc(NC(=O)COc3ccc(OC)cc3)ccc21	11	4	34	0	0	-2
Cn1c(=O)n(CCc2ccccc2)c(=O)c2c1nc1n2CCCN1CCc1ccccc1	53	10	67*	0	2	41
O=C(Nc1cccc(NC(=O)c2ccc(-c3cccc(Br)c3)o2)c1)c1ccco1	55*	4	32	0	10	38
COc1cc(OC)c2cc(C(=O)N/N=C/c3cccc(OC)c3O)[nH]c2c1	22	97*	.	0	-3	125*
CC(=O)N1CCN(CC(C)(C)NS(=O)(=O)c2ccccc2)CC1	.	-4	.	0	41	-5
O=Nc1ccc(NOC(=O)c2ccccc2Br)cc1	4	-11	59*	0	30	10
CCCC(=O)OC1CCS(=O)(=O)c2sccc21 (stereo unspecified)	-2	1	8	0	9	-10
CC(C)c1ccc(S(=O)(=O)c2ccc(NN)cc2)cc1	.	.	69*	.	.	.
c1ccc(OCCn2cnc3ccccc32)cc1	8	-6	10	0	1	-6
CCN(CC)CCC(c1ccc(N(C)C)cc1)c1c(OC)cc(OC)c2c(-c3ccccc3)cc(=O)oc12 (stereo unspecified)	.	1	.	0	12	18
CCC(C)N(C(=O)Cn1nnc2ccccc21)C(C(=O)Nc1ccc(F)cc1)c1cccc(OC)c1 (stereo unspecified)	21	-5	20	0	12	0
CC(C)(C)c1ccccc1OCC(=O)Nc1ccccc1C(=O)NCc1cccnc1	62*	3	.	0	1	16
COc1cc(NC(=O)CN2C(=O)CN(C)C2=O)c(C)cc1[N+](=O)[O-]	-2	-17	7	0	-7	-10
COc1ccc(-c2c(C)nn3c(N4CCN(Cc5ccccc5)CC4)cc(C)nc23)cc1OC	28	7	15	0	-2	26
Cc1ccc(C2c3c(C)nn(-c4ccc([N+](=O)[O-])cc4)c3N=C3C(=O)Nc4ccccc4N32)cc1 (stereo unspecified)	65*	23	3	0.5*	-7	16
O=C(CN1C(=O)CCSc2ccccc21)Nc1ccc2c(c1)OCCO2	-11	2	.	0	170	-7
C/C(=N\NC(=S)NC1CCCCC1)c1ccc(OC(F)F)cc1OC(F)F	42	16	66*	1	5	9
C/C(=N\O)C(=O)NCCN1CCCCC1	-19	4	0	0	-7	-11
CC(=O)Nc1ccc(C(=O)Nc2cc(C(F)(F)F)ccc2-n2cnc3ccccc32)cc1	-8	-2	-2	0	65	-5
COC(=O)c1ccc(/C=C/C(=O)OCC(=O)Nc2cc(C)on2)cc1	.	-4	.	0	-22	-15
COc1ccc(C2CC(C)(c3ccc(OC)cc3OC)Nc3ccccc3N2)c(OC)c1 (stereo unspecified)	73*	43	72*	1	-2	14
SMILES	T cruzi repl	Beta apoptosis	WT yeast gro inh	Efflux pump mplx	SUMO Mot1 rescue	CSC inhib
Fc1ccc(N/N=C/c2ccncc2)c(F)c1	30	3	27	0	138	90*
O=Cc1s/c(=N\S(=O)(=O)c2ccccc2)n(CCCCl)c1Cl	81*	.	-5	.	.	.
C[C@@H](NC(=O)[C@@H]1Cc2ccccc2CN1)C(=O)NCc1ccco1	6	-3	.	0	9	1
COc1cc(/C=N/NC(=O)c2c(-c3c(Cl)cccc3Cl)noc2C)ccc1OCC(N)=O	2	.	.	.	.	.
O=C(O)C1CCN(c2ccc(S(=O)(=O)N3CCC(C(=O)O)CC3)cc2[N+](=O)[O-])CC1	-18	-10	.	1	-13	16
CNC(=S)N/N=C/c1c2ccccc2c(Cl)c2ccccc12	10	7	.	0	0	10
COc1ccc(CNCCC(c2ccc(OC(C)C)cc2)c2ccccc2OC)cc1OC (stereo unspecified)	25	18	.	0	-2	21
CC(=O)c1ccc(NC(=O)Cn2cnc(S(=O)(=O)N3CCC(C)CC3)c2)cc1	14	-2	.	0	5	-5
Cc1ccc(CN2CC(C(=O)NCCCSc3ccccc3)CC2=O)cc1 (stereo unspecified)	-22	-6	.	0	1	2
CCS(=O)(=O)N1CCN(CC2CC3C=CC2C3)CC1 (stereo unspecified)	6	.	4	0	349*	9
Cc1cc(F)ccc1NS(=O)(=O)c1c(C(=O)N2CCOCC2)c(C)n(C)c1C	-13	-3	.	-1	22	-3
CCOc1ccccc1N1CCN(C(=S)NCc2ccc(Cl)cc2)CC1	36	4	78*	0	42	34
O=C(O)c1ccccc1CSc1nc2ccccc2o1	-5	-3	-11	0	320*	-5
O=C(NN=C1CCC(c2ccccc2)CC1)c1cc2c(s1)CCCC2 (stereo unspecified)	-2	-6	-5	0	292	5
CC1(C)Cc2cccc(OCC(=O)Nc3cc(C(F)(F)F)ccc3N3CCOCC3)c2O1	1	2	10	0	0	-3
Cc1ccccc1[C@]1(C)ON(c2ccccc2C(F)(F)F)C1=O	.	-12	.	0	62	55
O=c1[nH]c(=O)n(C2C[C@H](O)[C@@H](CO)O2)cc1C(F)(F)F (stereo partly specified)	.	7	.	0	-1	76*
O=C(N=C1SC2CS(=O)(=O)CC2N1c1ccccc1)C1CCCCC1 (stereo unspecified)	-4	-6	.	0	1	17
COc1ccc(-c2csc(C3=C(O)CN(C(C)C)C3=N)n2)cc1OC	-8	3	-5	0	2	-15
CCCCn1c(N2CCC(Cc3ccccc3)CC2)nc2c1c(=O)[nH]c(=O)n2C	37	-5	68*	0	-6	-6
Cc1cccc(N2CCN(C(=O)c3cc(C)oc3C)CC2C)c1 (stereo unspecified)	-10	-14	12	0	2	.
O=C(Nc1cccc(-c2csc(Nc3cccc(C(F)(F)F)c3)n2)c1)c1ccccc1	32	16	.	0	-4	130*
CCOC(=O)C1(CCOc2ccccc2)CCN(Cc2cc(OC)c3c(c2)OCO3)CC1	60*	15	27	0	.	-5
CCN(CC)c1ccc(C(=O)N/N=C/c2ccccc2OC(F)F)cc1	6	80*	-10	0	8	0
COc1ccc(C(C(=O)NC2CCCC2)N(Cc2ccccc2)C(=O)c2nsc(Cl)c2Cl)cc1 (stereo unspecified)	21	15	63*	0	13	29
